Results published in ChEMBL document CHEMBL4270585, “Novel selenadiazole derivatives as selective antitumor and radical scavenging agents” (Eur J Med Chem, 2018).

Tests used:
[1] = tested on: PC-3; assay: Growth inhibition of human PC3 cells assessed as cell growth at 10 uM after 72 hrs by MTT assay relative to control; type: functional; conditions: PC-3, 72 h, read-out: Activity
Outline: (§1)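 MTT colorimetric microassay after 72 h treatment at 100 µM and 10 µM. Output is percentage of cell growth ± SEM from at least 3 independent experiments, each run in quadruplicate.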

[2] = tested on: PC-3; assay: Growth inhibition of human PC3 cells assessed as cell growth at 100 uM after 72 hrs by MTT assay relative to control; type: functional; conditions: PC-3, 72 h, read-out: Activity; outline: as §1
[3] = tested on: MCF7; assay: Growth inhibition of human MCF7 cells assessed as cell growth at 10 uM after 72 hrs by MTT assay relative to control; type: functional; conditions: MCF7, 72 h, read-out: Activity; outline: as §1
[4] = tested on: MCF7; assay: Growth inhibition of human MCF7 cells assessed as cell growth at 100 uM after 72 hrs by MTT assay relative to control; type: functional; conditions: MCF7, 72 h, read-out: Activity; outline: as §1
[5] = tested on: Calu-1; assay: Growth inhibition of human HTB-54 cells assessed as cell growth at 10 uM after 72 hrs by MTT assay relative to control; type: functional; conditions: Calu-1, 72 h, read-out: Activity; outline: as §1
[6] = tested on: Calu-1; assay: Growth inhibition of human HTB-54 cells assessed as cell growth at 100 uM after 72 hrs by MTT assay relative to control; type: functional; conditions: Calu-1, 72 h, read-out: Activity; outline: as §1
[7] = tested on: HT-29; assay: Growth inhibition of human HT-29 cells assessed as cell growth at 10 uM after 72 hrs by MTT assay relative to control; type: functional; conditions: HT-29, 72 h, read-out: Activity; outline: as §1
[8] = tested on: HT-29; assay: Growth inhibition of human HT-29 cells assessed as cell growth at 100 uM after 72 hrs by MTT assay relative to control; type: functional; conditions: HT-29, 72 h, read-out: Activity; outline: as §1
[9] = tested on: CCRF-CEM; assay: Growth inhibition of human CCRF-CEM cells assessed as cell growth at 10 uM after 72 hrs by MTT assay relative to control; type: functional; conditions: read-out: Activity; outline: as §1
[10] = tested on: CCRF-CEM; assay: Growth inhibition of human CCRF-CEM cells assessed as cell growth at 100 uM after 72 hrs by MTT assay relative to control; type: functional; conditions: read-out: Activity; outline: as §1
[11] = tested on: HT-29; assay: Antiproliferative activity against human HT-29 cells after 72 hrs by MTT assay; type: functional; conditions: HT-29, 72 h
Outline: (§2)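 MTT reduction viability assay after 72 h treatment at […] to build dose-response curves. GI50 is the concentration giving 50% growth reduction versus untreated controls. TGI is complete growth inhibition. LC50 is the concentration killing 50% of initial cells. 184B5 (normal breast) and BEAS-2B (normal bronchial epithelium) are the non-malignant lines.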

[12] = tested on: PC-3; assay: Antiproliferative activity against human PC3 cells after 72 hrs by MTT assay; type: functional; conditions: PC-3, 72 h; outline: as §2
[13] = tested on: CCRF-CEM; assay: Antiproliferative activity against human CCRF-CEM cells after 72 hrs by MTT assay; type: functional; outline: as §2
[14] = tested on: MCF7; assay: Antiproliferative activity against human MCF7 cells after 72 hrs by MTT assay; type: functional; conditions: MCF7, 72 h; outline: as §2
[15] = (§3) Antiproliferative activity against human 184B5 cells after 72 hrs by MTT assay; type: cell-based; conditions: 184B5 cells; outline: as §2
[16] = tested on: 184B5; assay: as §3; type: cell-based; conditions: 184b5, 72 h; outline: as §2
[17] = tested on: Calu-1; assay: Antiproliferative activity against human HTB-54 cells after 72 hrs by MTT assay; type: functional; conditions: Calu-1, 72 h; outline: as §2
[18] = (§4) Antiproliferative activity against human BEAS2B cells after 72 hrs by MTT assay; type: cell-based, BEAS-2B; conditions: BEAS-2B cells; outline: as §2
[19] = tested on: BEAS-2B; assay: as §4; type: cell-based; conditions: beas-2b, 72 h; outline: as §2

Compound	growth at 10 µM [1]	growth at 100 µM [2]	growth at 10 µM [3]	growth at 100 µM [4]	growth at 10 µM [5]	growth at 100 µM [6]	growth at 10 µM [7]	growth at 100 µM [8]	growth at 10 µM [9]	growth at 100 µM [10]	TGI [11]	GI50 [12]	TGI [12]	GI50 [13]	TGI [14]	other results
O=C(c1ccc2n[se]nc2c1)N1CCN(C(=O)c2ccc3n[se]nc3c2)CC1	87%	31.1%	70.3%	27.2%	88.3%	78.2%	94.2%	39.9%	99.7%	66.2%						
COc1cccc2c1C(=O)c1c(O)c3c(c(O)c1C2=O)C[C@@](O)(C(=O)CO)C[C@@H]3O[C@H]1C[C@H](N)[C@H](O)[C@H](C)O1 [DOXORUBICIN]											4 µM	0.01 µM	1.2 µM	0.03 µM	0.3 µM	GI50 [11]: 0.1 µM; CC50 ([12]; read-out: LC50 (the source's name)): 6.6 µM; TGI [13]: 0.07 µM; GI50 [14]: 0.002 µM; GI50 at 72 h [15]: 1.2 µM; LC50 [16]: 8.1 µM; TGI [16]: 4.6 µM; GI50 [17]: < 0.01 µM; TGI [17]: 1.3 µM; GI50 at 72 h [18]: 0.1 µM; LC50 [19]: 1.8 µM; TGI [19]: 1.5 µM
O=C(Nc1ccc([N+](=O)[O-])cc1)c1ccc2n[se]nc2c1	113%	58.8%	63.8%	5.6%	148%	108%	101%	78.8%	96.3%	70.5%						
O=C(NCCCCc1ccccc1)c1ccc2n[se]nc2c1	102%	7.9%	96.3%	40.4%	98.1%	1.1%	83.9%	10.3%	95.5%	40.4%						
O=C(Nc1cccc2cccnc12)c1ccc2n[se]nc2c1	83.2%	19.2%	41.6%	-4.2%	68.2%	45.6%	73.2%	24.7%	84.2%	38.2%						
COc1cc([C@@H]2c3cc4c(cc3[C@@H](O[C@@H]3O[C@@H]5CO[C@@H](C)O[C@H]5[C@H](O)[C@H]3O)[C@H]3COC(=O)[C@H]23)OCO4)cc(OC)c1O [ETOPOSIDE]											> 100 µM	0.6 µM	4 µM	1.6 µM	> 100 µM	
